The list is not random: actives were taken first. Their share in the collection is about 3.5%.
APP 5'UTR act = APP 5'UTR luciferase reporter activation. AID 1276. SH-SY5Y APP 5'UTR luciferase reporter, luminescence; zero percent = DMSO vehicle wells. activation, % at 2 µM. actives 1% (n = 190,000);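 active = activation above a set limit, based on mean plus 3 SD of controls, cut at about 140% in these data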
NF-kB expr up = NF-kB expression increase, human neuronal cells; NF-kB reporter expression; hits give high values; fold change at 12.5 µM; actives 1.6% (n = 190,000); in the data active = fold change above about 3.3
FLuc inhib CS = Photinus pyralis luciferase inhibition counter-screen; ATPLite firefly luciferase biochemical luminescence, 10 min; actives 1.5% (n = 200,000); inhibition, % at 10 µM; P08659;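 active = inhibition above about 50% when tested at 10 µM, limit read from the data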
Target sequence (P08659 whole entry, looked up): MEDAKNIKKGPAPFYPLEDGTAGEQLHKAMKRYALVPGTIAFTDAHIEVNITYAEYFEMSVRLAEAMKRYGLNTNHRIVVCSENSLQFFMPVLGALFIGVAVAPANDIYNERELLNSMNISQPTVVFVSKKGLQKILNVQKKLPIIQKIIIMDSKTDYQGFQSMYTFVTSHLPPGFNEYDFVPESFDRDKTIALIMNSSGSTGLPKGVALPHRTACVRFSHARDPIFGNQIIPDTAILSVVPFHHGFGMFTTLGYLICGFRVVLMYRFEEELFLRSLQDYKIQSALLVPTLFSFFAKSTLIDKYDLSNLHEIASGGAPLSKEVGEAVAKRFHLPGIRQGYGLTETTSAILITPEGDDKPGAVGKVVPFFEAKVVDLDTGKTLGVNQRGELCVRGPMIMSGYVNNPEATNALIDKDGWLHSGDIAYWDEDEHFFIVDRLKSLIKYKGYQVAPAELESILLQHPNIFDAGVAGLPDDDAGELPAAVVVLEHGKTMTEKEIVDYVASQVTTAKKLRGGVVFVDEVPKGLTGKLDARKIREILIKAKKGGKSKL
STAT1 act = STAT1 signaling activation | NIH 3T3 STAT1-luciferase reporter, IFN-gamma, luminescence; 100% = IFN-gamma alone, no compound | activation (% of control), % at 5.5 µM | actives 2.6% (n = 200,000);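 active = activation above the screen-wide mean activation plus 3 SD, cut at about 130% in these data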;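 note: raw ratio to IFN-gamma control signal so 100% means no change and 0% no light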
Pf gamet viab = inhibitors of late stage P. falciparum gametocyte viability. P. falciparum stage V gametocytes, ATP luminescence, 24 h. inhibition, % at 10.9 µM. actives 0.065% (n = 150,000);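 active = inhibition above the mean plus 3 SD of compounds within the control limits, set per campaign, cut at about 38% in these data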;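 note: 0% = DMSO wells and 100% = medium only without gametocytes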
FLuc act counter = firefly luciferase counter-screen for stimulation assays. ATPlite luciferase biochemical, luminescence, 10 min; 0 = ATP-free wells, 1 = DMSO control. P08659. 200,000 tested, under 10 active. activation factor at 10 µM;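 active = luciferase activation factor, scaled between plate controls, of at least 2 with compound at 10 µM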
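Assay system: Luciferase/luciferin detection reagent, cell-free biochemical luciferase assay / Also added: ATP substrate / Schedule: 10 min at ambient temperature / Measured by: luminescence measurement of luciferase light output / Benchmarks: low control with PBS replacing ATP, high control enzyme plus ATP without compound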
Active calls of the source: *; x = not tested or not shown.

SMILES	APP 5'UTR act	NF-kB expr up	FLuc inhib CS	STAT1 act	Pf gamet viab	FLuc act counter
c1ccc(-c2ccc(-c3nc(-c4cccnc4)no3)cc2)cc1	136*	5.3*	48	137*	x	0.5
CC1=Nc2ccccc2N=C(N)C1c1ccccc1 (stereo unspecified)	192*	1	-3	146*	x	1
CCn1ccc(C(=O)Nc2ccc(N(C)C(C)=O)cc2)n1	25	1.9	10	104	x	0.9
CN(C)S(=O)(=O)Oc1ccc(C(=O)Nc2cccc(Cl)c2)cc1	123	2.3	15	143*	18	0.9
COc1ccc(-c2noc(-c3cccnc3)n2)cc1OC	36	1.8	19	140*	5	0.8
CCOC(=O)Cc1csc(NC(=O)/C=C/c2ccco2)n1	x	x	x	x	-8	x
O=C(Nc1ccon1)c1sc2cc(F)ccc2c1Cl	34	2.4	21	131*	-9	0.8
COc1ccc(/C=N/n2c(-c3cccs3)n[nH]c2=S)cc1	8	5.2*	-3	107	12	1
COC(=O)c1ccc(NC(=O)Cn2nnc3ccccc32)cc1	63	2.5	-2	134*	-18	1
C/C(=N\Nc1ccc([N+](=O)[O-])cc1)c1ccco1	53	2.7	-1	156*	-3	1
O=C(CCc1nnc(COc2ccccc2)o1)NC1(c2ccccc2)CC1	-15	0.98	-3	98	10	1
c1ccc(CCc2nc(-c3ccccn3)no2)cc1	80	2.7	16	126	x	0.8
C/C(=N\Nc1ccccn1)c1ccc(C(C)C)cc1	17	2.7	18	122	-24	0.8
CC(=NCc1ccco1)c1c(C)[nH]n(-c2nc3ccccc3s2)c1=O	153*	1.5	35	128	x	0.6
c1ccc2c(c1)CSc1ccccc1N2	x	x	x	x	-56	x
COc1ccc2cc(C(=O)N/N=C/c3sc4ccccc4c3O)ccc2c1	-5	1.4	72*	102	-5	0.3
Cc1ccc(-c2nnc(-c3ccccc3S(=O)(=O)Cc3ccc(Cl)cc3)o2)cc1	-9	1.2	-4	105	-12	1
Cc1cccc(NC(=O)C(=O)NCC2CCCO2)c1 (stereo unspecified)	54	1.8	10	136*	16	0.9
CC(=O)Nc1ccc(/C(C)=N/NC(=O)c2ccncc2)cc1	13	1.1	-1	114	5	1
Cc1ccc(NC(=O)c2ccccc2)cc1	97	3.5*	43	135*	10	0.6
Cc1ccsc1/C=N/NC(=O)c1ccccn1	85	2.5	46	148*	-7	0.5
COc1ccc2c(c1)c1ncn(CCN3CCNCC3)c(=O)c1n2C	3	1.4	-2	100	x	1
CCc1nnc(NS(=O)(=O)c2ccc(NC(=S)NC(=O)/C=C/c3ccc(OC)cc3)cc2)s1	3	1.3	-1	97	-15	1
CC1=C(C(=O)OCC(C)C)C2(O)C(=O)c3ccccc3C2(O)N1 (stereo unspecified)	-1	0.92	-6	96	-5	1.1
O=C(O)c1cnc(-c2ccccc2)nc1C(F)(F)F	7	1.1	-10	94	2	1.1
SMILES	APP 5'UTR act	NF-kB expr up	FLuc inhib CS	STAT1 act	Pf gamet viab	FLuc act counter
O=C(NCC1CCCO1)c1sc2ccccc2c1Cl (stereo unspecified)	101	3.1	28	132*	x	0.7
CCCC(=O)N1CCN(c2ccc(NC(=O)c3ccc(Br)o3)cc2)CC1	7	0.8	0	104	1	1
Cc1ccc(NC(=O)c2onc(C)c2Cl)cc1	96	3.1	9	126	x	0.9
COCCN(C(=O)c1ccc(OC2CCN(S(=O)(=O)N(C)C)CC2)cc1)C(C)C	x	x	x	x	-3	x
NC(=O)c1ccsc1NC(=O)c1ccc(N2CCCC2=O)cc1	175*	1.2	93*	90	x	0.1
COc1ccc(CNC(=O)c2ccc(SC)cc2OC)cc1	-16	0.99	-4	101	-15	1
Cc1cc(-c2ccccc2)nc(N/N=C/c2cccnc2)n1	8	0.96	74*	112	-24	0.3
CCOc1ccccc1C(=O)N1CCN(c2cccc(Cl)c2)CC1	-94	4*	-6	105	14	1.1
CC(=O)c1c(C)nc(-c2ccc(Cl)cc2)nc1NC(=O)C(C)C	18	1.2	-6	93	x	1.1
O=Nc1c2nc3ccccc3n(O)c-2c2ccccc12	40	1	12	102	-4	0.9
COc1cccc(C(=O)Nc2ccc(F)cc2F)c1	32	1.9	11	122	x	0.9
Cc1scc(C(=O)N/N=C/c2ccc(OC(C)C)cc2)c1C	28	0.62	27	106	6	0.7
COc1ccc(/C=N/Nc2nncc3ccccc23)cc1	188*	3.1	97*	120	12	0
Nc1cccc2c1C(=O)N(C(=O)/C=C/c1ccc(F)cc1)C2=O	-17	1.2	52*	83	10	0.5
Cc1cc2[nH]c3c4ccccc4nc(C)c3c2cc1C	x	x	x	x	11	x
Cc1nnc(N2CCN(C)CC2)c2nn(-c3ccc(Cl)cc3)c(C)c12	3	x	x	95	x	x
CCCc1nn(C)c(C(=O)Nc2ccc(CC)cc2)c1Cl	-14	1.2	-5	111	x	1
O=C(O)/C=C/C(=O)Nc1ccc(-c2ccccc2)cc1	4	1.7	53*	120	-16	0.5
O=[N+]([O-])c1ccc(C2Oc3ccccc3C3CC(c4ccccc4)=NN32)s1 (stereo unspecified)	124	8.8*	4	93	x	1
COc1cccc(CNc2nc3ccccc3n2C(C)C)c1O	x	x	x	x	-3	x
Cc1cc2ncc(-c3ncc(C(F)(F)F)cc3Cl)cn2n1	138*	0.91	73*	75	x	0.3
CCOc1cc(/C=N\NC(=O)CN2CCOCC2)ccc1OCc1ccc(F)cc1	0	0.83	-10	99	22	1.1
Cc1ccnc(NC(=O)/C=C/c2ccccc2Cl)c1	186*	8.7*	76*	121	x	0.2
CC1CN(CC(=O)Nc2ccccc2Sc2ccccc2)CC(C)O1 (stereo unspecified)	4	0.88	-3	102	9	1
Oc1ccc(Cl)cc1/C=C/c1ccc2cccc(O)c2n1	55	2.2	-2	87	-23	1
O=C(NNC(=O)C1CC2CCC1C2)c1sc2ccccc2c1Cl (stereo unspecified)	43	0.73	8	130*	2	0.9
Cc1cc2nc[nH]c2cc1[N+](=O)[O-]	-6	0.91	-1	104	-21	1
O=C(NCc1ccc(Cl)cc1)c1cc2ccccn2n1	4	1.2	0	110	x	1

Assay outcomes from PubChem BioAssay.
